The values below come from ChEMBL document CHEMBL1132730, “Design, synthesis, and discovery of 3-piperazinyl-3,4-dihydro-2(1H)-quinolinone derivatives: a novel series of mixed dopamine D2/D4 receptor antagonists” (Bioorg Med Chem Lett, 2000).

pKi: −log10 of the molar value.

A word on the Ki: it is a measure of affinity in units of concentration, obtained from inhibition or displacement. Low readings indicate higher affinity, high ones lower affinity. The term pKi denotes the Ki on a negative log10 scale, so that one unit is a factor of ten.

Test [1] deals with T1, Alpha adrenergic receptor 1A and 1B (Rattus norvegicus, UniProt P15823+P43140).
T1 sequence (P15823 whole entry): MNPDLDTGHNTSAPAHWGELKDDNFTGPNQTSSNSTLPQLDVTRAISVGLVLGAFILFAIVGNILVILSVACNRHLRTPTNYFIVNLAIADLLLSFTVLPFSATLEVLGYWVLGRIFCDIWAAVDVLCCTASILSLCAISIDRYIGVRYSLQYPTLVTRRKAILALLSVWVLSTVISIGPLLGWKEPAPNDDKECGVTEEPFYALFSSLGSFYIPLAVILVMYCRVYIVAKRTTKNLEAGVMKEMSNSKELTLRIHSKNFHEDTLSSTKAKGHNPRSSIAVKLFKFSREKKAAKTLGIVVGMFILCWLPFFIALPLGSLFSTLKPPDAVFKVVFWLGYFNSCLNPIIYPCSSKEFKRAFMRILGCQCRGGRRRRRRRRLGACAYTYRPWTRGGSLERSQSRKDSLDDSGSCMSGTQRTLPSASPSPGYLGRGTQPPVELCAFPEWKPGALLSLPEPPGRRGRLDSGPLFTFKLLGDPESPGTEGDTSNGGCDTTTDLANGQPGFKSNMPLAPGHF
T1 sequence (P43140 whole entry): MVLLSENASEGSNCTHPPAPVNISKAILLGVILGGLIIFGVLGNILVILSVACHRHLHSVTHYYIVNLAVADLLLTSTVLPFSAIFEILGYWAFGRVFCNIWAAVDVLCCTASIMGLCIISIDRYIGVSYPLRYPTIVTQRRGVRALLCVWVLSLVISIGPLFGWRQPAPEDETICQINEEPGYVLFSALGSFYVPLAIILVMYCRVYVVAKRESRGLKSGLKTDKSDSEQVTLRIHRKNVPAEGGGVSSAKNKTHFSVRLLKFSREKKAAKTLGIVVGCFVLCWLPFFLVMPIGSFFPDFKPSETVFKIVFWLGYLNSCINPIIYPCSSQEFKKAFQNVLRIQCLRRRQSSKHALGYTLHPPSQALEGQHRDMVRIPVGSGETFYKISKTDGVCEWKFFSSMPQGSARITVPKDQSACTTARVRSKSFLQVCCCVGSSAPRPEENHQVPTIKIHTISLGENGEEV
As to the kind of experiment: Binding affinity at Alpha-1 adrenergic receptor in rat brain homogenates by [3H]- prazosin displacement. Type of test: tissue-based.

Test [2] has as its target T2, D(2) dopamine receptor (Homo sapiens, UniProt P14416).
In test [3] the target is T3, D(4) dopamine receptor (Homo sapiens, UniProt P21917).
T3 sequence (P21917 whole entry): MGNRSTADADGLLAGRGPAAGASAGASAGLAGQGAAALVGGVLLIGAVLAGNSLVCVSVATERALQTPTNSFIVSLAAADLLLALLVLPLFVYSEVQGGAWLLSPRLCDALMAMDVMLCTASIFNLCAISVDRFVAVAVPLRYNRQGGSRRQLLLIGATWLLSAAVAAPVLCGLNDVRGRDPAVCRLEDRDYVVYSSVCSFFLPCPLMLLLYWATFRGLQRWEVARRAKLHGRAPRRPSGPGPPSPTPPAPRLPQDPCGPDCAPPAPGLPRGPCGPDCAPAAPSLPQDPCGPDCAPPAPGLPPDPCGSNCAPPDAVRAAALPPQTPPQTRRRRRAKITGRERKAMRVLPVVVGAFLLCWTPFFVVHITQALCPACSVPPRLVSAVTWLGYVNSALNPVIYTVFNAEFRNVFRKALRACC
As to the kind of experiment: Binding affinity at human Dopamine receptor D4 by [3H]- YM 09151 displacement.

Test [4] deals with T2, D(2) dopamine receptor. The experiment in a line: Binding affinity at human Dopamine receptor D2 by [3H]- YM 09151 displacement; Not active. The essentials:
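Competitive radioligand displacement on cloned human D2 receptor, with [3H]YM 09151 as the displaced ligand.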

Test [5] addresses T3, D(4) dopamine receptor. As to the kind of experiment: Binding affinity at human Dopamine receptor D4 by [3H]- YM 09151 displacement; Not active.

T2 sequence (P14416 whole entry): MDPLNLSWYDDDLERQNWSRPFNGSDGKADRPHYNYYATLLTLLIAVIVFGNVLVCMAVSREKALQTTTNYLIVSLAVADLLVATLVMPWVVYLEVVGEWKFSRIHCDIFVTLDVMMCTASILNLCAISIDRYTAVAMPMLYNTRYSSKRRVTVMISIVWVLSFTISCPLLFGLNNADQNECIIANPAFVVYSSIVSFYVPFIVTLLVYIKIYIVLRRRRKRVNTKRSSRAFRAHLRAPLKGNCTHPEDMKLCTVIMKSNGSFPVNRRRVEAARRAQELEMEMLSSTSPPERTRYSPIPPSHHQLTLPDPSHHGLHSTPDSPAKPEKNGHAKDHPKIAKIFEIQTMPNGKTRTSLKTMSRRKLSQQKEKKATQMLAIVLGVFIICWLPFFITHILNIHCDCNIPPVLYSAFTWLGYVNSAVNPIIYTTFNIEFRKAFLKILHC

For the compound `CCN1C(=O)C(N2CCN(Cc3ccc(C)cc3)CC2)CCc2ccccc21` (stereo unspecified), the Ki in test [1] is listed as 815 nM. Moreover, the pKi is below 6.00 at D(2) dopamine receptor [2] and 5.53 at D(4) dopamine receptor [3].

In test [1], `O=C1Nc2ccccc2CCC1N1CCN(Cc2ccc(Cl)cc2)CC1` (stereo unspecified) gave a Ki of 9591 nM. Besides, the pKi on D(2) dopamine receptor [2] and at D(4) dopamine receptor [3] was below 6.00 in each case.

As to `CCOC(=O)C(Cc1ccccc1N)(C(=O)OCC)N1CCN(Cc2ccc(Cl)cc2)CC1`, the Ki result on D(2) dopamine receptor [4] and at D(4) dopamine receptor [5] was “Not Active” throughout.

Regarding `Cc1cnc(N2CCN(Cc3c[nH]c(-c4ccccc4)n3)CC2)nc1`, the Ki entry at D(2) dopamine receptor [4] and on D(4) dopamine receptor [5] was “Not Active” each time.

Compound `CCN1C(=O)C(N2CCN(Cc3ccc(Cl)cc3)CC2)Cc2ccccc21` (stereo unspecified) displayed a Ki in test [1] of 1265 nM. Besides, the pKi at D(2) dopamine receptor [2] is 7.68; on D(4) dopamine receptor [3] it was 8.40.

Take `Clc1ccc(N2CCN(Cc3c[nH]c4ncccc34)CC2)cc1` [L-745870]: the Ki entry at D(2) dopamine receptor [4] and at D(4) dopamine receptor [5] was “Not Active” throughout.

The compound `O=C1Nc2ccccc2CC1N1CCN(Cc2ccc(Cl)cc2)CC1` (stereo unspecified) returned a Ki in test [1] of 2003 nM. In addition, the pKi was 5.86 at D(2) dopamine receptor [2] and 7.00 on D(4) dopamine receptor [3].

`CCOC(=O)C(Cc1ccccc1[N+](=O)[O-])(C(=O)OCC)N1CCN(Cc2ccc(Cl)cc2)CC1`: the Ki entry on D(2) dopamine receptor [4] and on D(4) dopamine receptor [5] was “Not Active” in each case.

`CCOC(=O)C1(N2CCN(Cc3ccc(Cl)cc3)CC2)Cc2ccccc2NC1=O` (stereo unspecified): the Ki entry at D(2) dopamine receptor [4] and on D(4) dopamine receptor [5] was “Not Active” throughout.

In the case of `Cc1ccc(CN2CCN(C3(C)C(=O)N(C)c4ccccc43)CC2)cc1` (stereo unspecified), the Ki in test [1] is on record as above 10000 nM. Also, the pKi at D(2) dopamine receptor [2] and at D(4) dopamine receptor [3] was below 6.00 in each case.

Turning to `Fc1ccc(OC[C@@H]2CC[C@H]3CN(c4ncc(F)cn4)CCN3C2)cc1`, the Ki result at D(2) dopamine receptor [4] and on D(4) dopamine receptor [5] was “Not Active” throughout.

In the case of `CN(C(=O)CN1CCN(Cc2ccc(Cl)cc2)CC1)c1ccccc1`, the Ki in test [1] is above 10000 nM. For the same compound, the pKi on D(2) dopamine receptor [2] was below 6.00; at D(4) dopamine receptor [3], 7.23.

In test [1], `Clc1ccc(N2CCN(C[C@H]3C[C@@H]3c3ccccc3)CC2)c(Cl)c1` registered an inhibition constant (Ki) of 322 nM. In other words, the sub-micromolar range.

`Cc1ccc(CN2CCN(C3CCc4ccccc4NC3=O)CC2)cc1` (stereo unspecified) gave a Ki in test [1] of 3120 nM. Also, the pKi at D(2) dopamine receptor [2] and on D(4) dopamine receptor [3] was below 6.00 in each case.

Regarding `O=C1Nc2ccccc2C1Cl` (stereo unspecified), the Ki result on D(2) dopamine receptor [4] and on D(4) dopamine receptor [5] was “Not Active” each time.

On to `O=C1Nc2ccccc2CCC1I` (stereo unspecified), for which the Ki result at D(2) dopamine receptor [4] and on D(4) dopamine receptor [5] was “Not Active” each time.

Consider `Clc1ccc(CN2CCNCC2)cc1`, for which the Ki entry on D(2) dopamine receptor [4] and on D(4) dopamine receptor [5] was “Not Active” throughout.

Turning to `O=C1Nc2ccccc2C1N1CCN(Cc2ccc(Cl)cc2)CC1` (stereo unspecified), in test [1], the Ki was above 10000 nM. The pKi on D(2) dopamine receptor [2] and on D(4) dopamine receptor [3] was below 6.00 throughout.

In the case of `CN1C(=O)C(N2CCN(Cc3ccc(Cl)cc3)CC2)CCc2ccccc21` (stereo unspecified), in test [1], the Ki worked out at 2878 nM. The pKi on D(2) dopamine receptor [2] is 5.13; on D(4) dopamine receptor [3] it was 5.61.

`CCN1C(=O)C(CC)(N2CCN(Cc3ccc(C)cc3)CC2)c2ccccc21` (stereo unspecified) came in with a Ki in test [1] above 10000 nM. Further, the pKi on D(2) dopamine receptor [2] and on D(4) dopamine receptor [3] was below 6.00 each time.

The compound `CN1C(=O)C(N2CCN(Cc3ccc(Cl)cc3)CC2)Cc2ccccc21` (stereo unspecified) displayed a Ki in test [1] of 2003 nM. Further, the pKi on D(2) dopamine receptor [2] is 6.88; on D(4) dopamine receptor [3], 8.40.

For the compound `CCOC(=O)C(C(=O)OCC)N1CCN(Cc2ccc(Cl)cc2)CC1`, the Ki result on D(2) dopamine receptor [4] and at D(4) dopamine receptor [5] was “Not Active” throughout.

Compound `CCN1C(=O)C(CC)(N2CCN(Cc3ccc(Cl)cc3)CC2)c2ccccc21` (stereo unspecified) came in with a Ki in test [1] above 10000 nM. The pKi on D(2) dopamine receptor [2] is below 6.00; at D(4) dopamine receptor [3], 5.15.

`Cc1ccc(CN2CCN(C3CCc4ccccc4N(C)C3=O)CC2)cc1` (stereo unspecified): in test [1], the Ki stood at 2038 nM. For the same compound, the values for the pKi on D(2) dopamine receptor [2] and at D(4) dopamine receptor [3] were below 6.00 and 5.36, respectively.

Regarding `NS(=O)(=O)c1ccc(N2CCN(CC[C@@H]3OCCc4ccccc43)CC2)cc1` [SONEPIPRAZOLE], the Ki result at D(2) dopamine receptor [4] and at D(4) dopamine receptor [5] was “Not Active” in each case.

In test [1], `Cc1ccc(CN2CCN(C3C(=O)Nc4ccccc43)CC2)cc1` (stereo unspecified) had a Ki above 10000 nM. Further, the pKi at D(2) dopamine receptor [2] and on D(4) dopamine receptor [3] was below 6.00 throughout.

In test [1], `CN1C(=O)C(C)(N2CCN(Cc3ccc(Cl)cc3)CC2)c2ccccc21` (stereo unspecified) had a Ki above 10000 nM. Also, the pKi at D(2) dopamine receptor [2] and at D(4) dopamine receptor [3] was below 6.00 each time.

Compound `CCN1C(=O)C(N2CCN(Cc3ccc(Cl)cc3)CC2)CCc2ccccc21` (stereo unspecified) registered a Ki in test [1] of 2678 nM. Also, the pKi on D(2) dopamine receptor [2] was below 6.00; at D(4) dopamine receptor [3], 5.82.
